In one assay the test system is Plasmodium falciparum. Kind of assay: Antimalarial activity against multidrug-resistant Plasmodium falciparum K1 assessed as reduction in uptake of [3H]-hypoxanthine by microculture radioisotope technique. The format is functional, organism-based. In short, it runs like this: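 P. falciparum K1 (multidrug-resistant) cultured by the Trager–Jensen method and tested in vitro by microculture radioisotope technique. Parasite growth read as [3H]-hypoxanthine uptake. IC50 taken as the concentration giving 50% reduction in growth. Dihydroartemisinin served as the reference standard.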

Assay [1] can be described thus: Cytotoxicity against human KKU-M213 cells by sulforhodamine B assay. The assay is classed as functional, cell-based. In general terms: In SRB staining, fixed cells bind dye roughly in proportion to their protein.
Another assay relates to KB. The assay can be described thus: Cytotoxicity against human KB cells by sulforhodamine B assay. The format is functional, cell-based.
A short description of assay [2]: Cytotoxicity against human KKU-M214 cells by sulforhodamine B assay. The assay is classed as functional, cell-based.
In assay [3] the test system is Mycobacterium tuberculosis. The assay can be described thus: Antimycobacterial activity against Mycobacterium tuberculosis H37Ra by microplate alamar blue assay. The format is functional. For orientation: Resazurin is reduced to fluorescent resorufin, in cell work by metabolically active cells.
Assay [4] can be described thus: Cytotoxicity against human KKU-M156 cells by sulforhodamine B assay. The assay is classed as functional, cell-based.
The nature of assay [5]: Cytotoxicity against human KKU100 cells by sulforhodamine B assay. The format is functional, cell-based.
Assay [6] in a line: Cytotoxicity against human KKU-M139 cells by sulforhodamine B assay. The assay is classed as functional, cell-based.

In brackets after ≈: the same amount, converted by molar mass.

In the case of `C[C@H]1[C@@H](O)O[C@@H]2O[C@@]3(C)CC[C@H]4[C@H](C)CC[C@@H]1[C@@]24OO3` [ARTENIMOL], the IC50 (usually the concentration that gives 50% inhibition) in the assay with Plasmodium falciparum stood at 4.4 nM.
On to `Cc1c2ccncc2c(C)c2c1[nH]c1ccccc12` [ELLIPTECINE], for which the figures for the IC50 (in assay [1]; with KB; in assay [2]) were 0.3 µg/mL (≈ 1.22 µM), 0.19 µg/mL (≈ 0.771 µM) and 0.21 µg/mL (≈ 0.853 µM), respectively.
As to `NNC(=O)c1ccncc1` [ISONIAZID], in assay [3], the MIC (usually the lowest concentration that inhibits growth of the organism) amounted to 0.23 µg/mL (≈ 1.68 µM).
On to `CC(=O)O[C@H]1CC[C@]2(C)[C@H]3Cc4c(O)cc5c(c4O[C@@]3(C)CC[C@H]2C1(C)C)COC5=O` [KAMPANOL A], for which the IC50 in assay [1] was 19.6 µg/mL (≈ 45.7 µM); in assay [4], more than 20 µg/mL; in assay [5], more than 20 µg/mL; in assay [2], more than 20 µg/mL; in assay [6] it was more than 20 µg/mL.
As to `CC1(C)[C@@H](O)CC[C@]2(C)[C@H]3Cc4c(O)cc5c(c4O[C@@]3(C)CC[C@@H]12)COC5=O` [PHOMOARCHERIN A], the IC50 was 16.6 µg/mL (≈ 43 µM) in assay [1]; more than 20 µg/mL in assay [4]; more than 20 µg/mL in assay [5]; 42.1 µg/mL (≈ 109 µM) in the assay on KB; more than 20 µg/mL in assay [2]; more than 20 µg/mL with Plasmodium falciparum. The compound also showed an IC50 in assay [6] of more than 20 µg/mL. In addition, the MIC in assay [3] is more than 200 µg/mL.
Turning to `CC1(C)C(=O)CC[C@]2(C)[C@H]3Cc4c(O)cc5c(c4O[C@@]3(C)CC[C@@H]12)COC5=O` [PHOMOARCHERIN B], the IC50 was more than 20 µg/mL in assay [1]; 2 µg/mL (≈ 5.2 µM) in assay [4]; 8 µg/mL (≈ 20.8 µM) in assay [5]; 9.4 µg/mL (≈ 24.4 µM) in the assay on KB; 5 µg/mL (≈ 13 µM) in assay [2]; 0.79 µg/mL in the assay on Plasmodium falciparum. Moreover, the IC50 in assay [6] stood at 0.1 µg/mL (≈ 0.26 µM). The compound further gave an MIC in assay [3] of 50 µg/mL (≈ 130 µM).
For `Cc1cc(O)c2c(c1C=O)O[C@@]1(C)CC[C@H]3C(C)(C)C(=O)CC[C@]3(C)[C@H]1C2` [PHOMOARCHERIN C], the IC50 in assay [1] is 15.4 µg/mL (≈ 41.6 µM); in assay [4] it was 18 µg/mL (≈ 48.6 µM); in assay [5], 8.9 µg/mL (≈ 24 µM); in assay [2], 18.8 µg/mL (≈ 50.7 µM); in assay [6], 8.9 µg/mL (≈ 24 µM).

Values taken from ChEMBL document CHEMBL1773014, “Cytotoxic pentacyclic and tetracyclic aromatic sesquiterpenes from Phomopsis archeri” (J Nat Prod, 2011).
